From ChEMBL document CHEMBL4052661, “Structure Based Design of N-(3-((1H-Pyrazolo[3,4-b]pyridin-5-yl)ethynyl)benzenesulfonamides as Selective Leucine-Zipper and Sterile-α Motif Kinase (ZAK) Inhibitors” (J Med Chem, 2017)

Experiments:
[1] = target: T1, Mitogen-activated protein kinase kinase kinase 20 (Homo sapiens, UniProt Q9NYL2); test: Binding affinity to partial length human ZAK expressed in Escherichia coli BL21 by active-site-dependent competition assay
Outline: (§1)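 Active-site-dependent competition binding (KINOMEscan) run by an outside service across a panel of 468 kinases (403 nonmutated, 65 mutated); reported as binding constant Kd.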
Target sequence in this assay (Q9NYL2 whole entry): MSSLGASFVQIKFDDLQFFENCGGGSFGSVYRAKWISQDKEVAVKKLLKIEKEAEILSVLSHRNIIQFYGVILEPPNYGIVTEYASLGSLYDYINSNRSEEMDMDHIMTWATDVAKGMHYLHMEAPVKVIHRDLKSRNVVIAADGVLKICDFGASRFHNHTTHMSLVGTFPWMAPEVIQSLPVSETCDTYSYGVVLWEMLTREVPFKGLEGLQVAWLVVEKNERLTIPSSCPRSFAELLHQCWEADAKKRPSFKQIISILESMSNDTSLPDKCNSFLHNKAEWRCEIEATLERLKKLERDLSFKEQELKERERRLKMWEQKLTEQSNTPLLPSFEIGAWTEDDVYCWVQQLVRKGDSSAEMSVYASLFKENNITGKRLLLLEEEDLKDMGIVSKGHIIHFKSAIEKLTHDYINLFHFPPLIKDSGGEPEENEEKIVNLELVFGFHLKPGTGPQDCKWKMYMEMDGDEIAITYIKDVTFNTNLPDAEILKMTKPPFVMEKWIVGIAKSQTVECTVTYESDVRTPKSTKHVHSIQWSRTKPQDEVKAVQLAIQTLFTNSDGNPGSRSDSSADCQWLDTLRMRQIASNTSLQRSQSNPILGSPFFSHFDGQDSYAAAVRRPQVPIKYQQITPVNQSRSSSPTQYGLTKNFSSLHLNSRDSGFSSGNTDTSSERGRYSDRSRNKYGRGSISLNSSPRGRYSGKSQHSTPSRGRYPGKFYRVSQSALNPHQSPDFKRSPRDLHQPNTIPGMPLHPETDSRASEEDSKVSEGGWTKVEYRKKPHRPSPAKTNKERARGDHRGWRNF

[2] = tested on: Mast/stem cell growth factor receptor Kit (Homo sapiens), P10721 [L576P]; test: Inhibition of partial length human KIT L576P mutant expressed in Escherichia coli BL21 assessed as remaining activity at 1 uM after 1 hr by KINOMEscan method
Outline: (§2)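 Active-site-dependent competition binding screen run by an outside provider across a 468-kinase panel (403 nonmutated, 65 mutated kinases).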

[3] = target: T2, Mast/stem cell growth factor receptor Kit (Homo sapiens, UniProt P10721); test: Inhibition of partial length human KIT expressed in Escherichia coli BL21 assessed as remaining activity at 1 uM after 1 hr by KINOMEscan method; outline: as §2
[4] = target: T1, Mitogen-activated protein kinase kinase kinase 20; test: Inhibition of partial length human ZAK expressed in Escherichia coli BL21 assessed as remaining activity at 1 uM after 1 hr by KINOMEscan method; outline: as §2
[5] = target: T3, Serine/threonine-protein kinase B-raf (Homo sapiens, UniProt P15056, V600E); test: Inhibition of partial length human BRAF V600E mutant expressed in HEK293 cells using Ser/Thr3 as substrate after 1 hr by FRET-based Z'-Lyte assay
Outline: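 Z'-Lyte FRET assay with Ser/Thr3 peptide in kinase buffer; the final reaction held 0.002 ng B-Raf for wild type. Incubated 1 h at room temperature, then 1 h development to cleave nonphosphorylated peptide, then stop reagent. Controls: phosphopeptide for 100% phosphorylation, buffer instead of ATP for 100% inhibition, DMSO vehicle for 0% inhibition. Means of 3 independent experiments.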

[6] = tested on: Serine/threonine-protein kinase B-raf (Homo sapiens), P15056 [V600E]; test: Inhibition of partial length human BRAF V600E mutant expressed in HEK293 cells assessed as remaining activity at 1 uM after 1 hr by KINOMEscan method; type: cell-based; outline: as §2
[7] = target: T4, Tyrosine-protein kinase FRK (Homo sapiens, UniProt P42685); test: Binding affinity to partial length human FRK expressed in Escherichia coli BL21 by active-site-dependent competition assay; outline: as §1
[8] = tested on: Rattus norvegicus; test: Inhibition of myocardial hypertrophy in po dosed spontaneous hypertensive WKY rat model assessed as decrease in JNK phosphorylation administered for 4 continuous weeks by Western blot method; type: functional, organism-based
Outline: (§3)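 Spontaneously hypertensive rats given oral 0, 10 or 20 mg/kg/day for 4 continuous weeks alongside normotensive Wistar-Kyoto controls; left ventricles harvested after sacrifice for Western blot analysis.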

[9] = species: Rattus norvegicus; test: Inhibition of ZAK in Ang-2-induced rat H9c2 cells assessed as decrease in JNK phosphorylation by Western blot analysis
[10] = tested on: Mast/stem cell growth factor receptor Kit (Homo sapiens), P10721 [V559D]; test: Inhibition of partial length human KIT V559D mutant expressed in Escherichia coli BL21 assessed as remaining activity at 1 uM after 1 hr by KINOMEscan method; outline: as §2
[11] = target: T5, Aurora kinase B (Homo sapiens, UniProt Q96GD4); test: Binding affinity to partial length human AURKB expressed in HEK293 cells by active-site-dependent competition assay; type: cell-based; outline: as §1
[12] = tested on: Rattus norvegicus; test: Inhibition of myocardial hypertrophy in po dosed spontaneous hypertensive WKY rat model assessed as downregulation of BNP levels administered for 4 continuous weeks by Western blot method; type: functional, organism-based; outline: as §3
[13] = target: Serine/threonine-protein kinase B-raf (Homo sapiens, UniProt P15056); test: Inhibition of wild type GST-tagged recombinant human full-length B-RAF expressed in baculovirus expression system using Ser/Thr3 as substrate after 1 hr by FRET-based Z'-Lyte assay
Outline: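 Z'-Lyte FRET assay with Ser/Thr3 peptide in kinase buffer; the final reaction held 0.002 ng B-Raf for wild type. Incubated 1 h at room temperature, then 1 h development to cleave nonphosphorylated peptide, then stop reagent. Means of 3 independent experiments.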

[14] = tested on: Rattus norvegicus; test: AUC (0 to infinity) in Sprague-Dawley rat at 10 mg/kg, po by HPLC/MS analysis; type: ADME, organism-based; set-up: dose 10 mg/kg, time infinity, route oral; settings: in vivo
Outline: (§4)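 Sprague-Dawley rats given a single oral dose of 10 mg/kg; plasma exposure (AUC), half-life and oral bioavailability derived.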

[15] = Half life in Sprague-Dawley rat at 10 mg/kg, po by HPLC/MS analysis; type: ADME, organism-based; settings: in vivo; outline: as §4
[16] = target: T1, Mitogen-activated protein kinase kinase kinase 20; test: Inhibition of N-terminal GST-tagged recombinant human full-length ZAK expressed in baculovirus infected Sf9 insect cells using MBP as substrate after 30 mins by ADP-Glo assay
Outline: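 ZAK activity by ADP-Glo luminescence with MBP as substrate, ATP and serially diluted compound. Reaction started by adding ATP and run 30 min at room temperature. ADP-Glo reagent was added to stop it (40 min), then detection reagent for 30 min before reading luminescence. Curves fitted; each experiment repeated at least 3 times.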
Target sequence in this assay (Q9NYL2 whole entry): as above

[17] = tested on: Rattus norvegicus; test: Inhibition of myocardial hypertrophy in spontaneous hypertensive WKY rat model assessed as decrease in left ventricular mass at systole at 10 to 20 mg/kg, po administered for 4 continuous weeks relative to control; type: functional
Outline: (§5)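 Spontaneously hypertensive rats randomized into 3 groups given oral 0, 10 or 20 mg/kg/day for 4 continuous weeks; normotensive Wistar-Kyoto rats as reference; n = 6 per group. After sacrifice, left ventricles were collected to measure mass at diastole and systole; heart sections stained with hematoxylin and eosin for cardiomyocyte arrangement.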

[18] = tested on: Rattus norvegicus; test: Inhibition of myocardial hypertrophy in po dosed spontaneous hypertensive WKY rat model assessed as decrease in left ventricular mass at systole administered for 4 continuous weeks; type: functional, organism-based; outline: as §5
[19] = target: T4, Tyrosine-protein kinase FRK; test: Inhibition of partial length human FRK expressed in Escherichia coli BL21 assessed as remaining activity at 1 uM after 1 hr by KINOMEscan method; outline: as §2
[20] = target: T2, Mast/stem cell growth factor receptor Kit; test: Binding affinity to partial length human KIT expressed in Escherichia coli BL21 by active-site-dependent competition assay; outline: as §1
[21] = target: T5, Aurora kinase B; test: Inhibition of partial length human AURKB expressed in HEK293 cells assessed as remaining activity at 1 uM after 1 hr by KINOMEscan method; type: cell-based; outline: as §2
[22] = Protein binding in mouse plasma at 1 uM after 4 hrs by equilibrium dialysis method; type: ADME, cell-free; settings: read-out: PPB (converted)
[23] = target: T6, Serine/threonine-protein kinase SIK1 (Homo sapiens, UniProt P57059); test: Binding affinity to partial length human SIK expressed in Escherichia coli BL21 by active-site-dependent competition assay; outline: as §1
[24] = target: T7, Tyrosine-protein kinase Srms (Homo sapiens, UniProt Q9H3Y6); test: Inhibition of partial length human SRMS expressed in HEK293 cells assessed as remaining activity at 1 uM after 1 hr by KINOMEscan method; type: cell-based; outline: as §2
[25] = target: T8, Dual specificity mitogen-activated protein kinase kinase 5 (Homo sapiens, UniProt Q13163); test: Binding affinity to partial length human MEK5 expressed in HEK293 cells by active-site-dependent competition assay; type: cell-based; outline: as §1
T8 sequence (Q13163 whole entry): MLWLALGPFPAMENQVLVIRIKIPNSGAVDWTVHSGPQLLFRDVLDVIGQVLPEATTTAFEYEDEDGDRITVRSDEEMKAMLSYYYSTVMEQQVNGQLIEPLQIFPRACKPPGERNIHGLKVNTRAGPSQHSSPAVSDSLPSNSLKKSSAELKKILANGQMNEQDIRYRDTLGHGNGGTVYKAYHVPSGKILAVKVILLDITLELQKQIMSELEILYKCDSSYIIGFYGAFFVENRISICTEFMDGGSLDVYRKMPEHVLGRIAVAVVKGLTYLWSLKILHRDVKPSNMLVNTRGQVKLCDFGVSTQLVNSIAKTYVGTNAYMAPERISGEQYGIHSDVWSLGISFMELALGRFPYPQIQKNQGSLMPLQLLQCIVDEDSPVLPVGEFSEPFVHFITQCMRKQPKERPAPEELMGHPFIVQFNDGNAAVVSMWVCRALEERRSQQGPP

[26] = target: T7, Tyrosine-protein kinase Srms; test: Binding affinity to partial length human SRMS expressed in HEK293 cells by active-site-dependent competition assay; type: cell-based; outline: as §1
[27] = target: T6, Serine/threonine-protein kinase SIK1; test: Inhibition of partial length human SIK expressed in Escherichia coli BL21 assessed as remaining activity at 1 uM after 1 hr by KINOMEscan method; outline: as §2
[28] = tested on: Rattus norvegicus; test: Inhibition of myocardial hypertrophy in po dosed spontaneous hypertensive WKY rat model assessed as restoration of cardiomyocyte disarrangement to normal phenomena administered for 4 continuous weeks by Hematoxylin and eosin staining-based light microscopic method; type: functional, organism-based; outline: as §5
[29] = target: T3, Serine/threonine-protein kinase B-raf; test: Inhibition of recombinant human B-RAF V600E mutant using Ser/Thr3 as substrate after 1 hr by FRET-based Z'-Lyte assay
[30] = tested on: Rattus norvegicus; test: Inhibition of myocardial hypertrophy in po dosed spontaneous hypertensive WKY rat model assessed as decrease in left ventricular mass at diastole administered for 4 continuous weeks; type: functional, organism-based; outline: as §5
[31] = target: Mast/stem cell growth factor receptor Kit (Homo sapiens, UniProt P10721, L576P); test: Binding affinity to partial length human KIT L576P mutant expressed in Escherichia coli BL21 by active-site-dependent competition assay; outline: as §1
[32] = tested on: Rattus norvegicus; test: Inhibition of myocardial hypertrophy in po dosed spontaneous hypertensive WKY rat model assessed as decrease in p38 phosphorylation administered for 4 continuous weeks by Western blot method; type: functional, organism-based; outline: as §3
[33] = target: T9, Dual specificity mitogen-activated protein kinase kinase 5 (Homo sapiens) (UniProt Q13163); test: Inhibition of partial length human MEK5 expressed in HEK293 cells assessed as remaining activity at 1 uM after 1 hr by KINOMEscan method; type: cell-based; outline: as §2
T9 sequence (whole entry): T8 sequence (Q13163 whole entry)

[34] = target: T3, Serine/threonine-protein kinase B-raf; test: Binding affinity to partial length human BRAF V600E mutant expressed in HEK293 cells by active-site-dependent competition assay; type: cell-based; outline: as §1
[35] = tested on: Rattus norvegicus; test: Inhibition of myocardial hypertrophy in spontaneous hypertensive WKY rat model assessed as left ventricular mass at diastole at 20 mg/kg, po administered for 4 continuous weeks (reference value: 1.2 +/- 0.052 g); type: functional; outline: as §5
[36] = species: Rattus norvegicus; test: Inhibition of ZAK in Ang-2-induced rat H9c2 cells assessed as downregulation of BNP levels by Western blot analysis
[37] = Oral bioavailability in Sprague-Dawley rat at 10 mg/kg by HPLC/MS analysis; type: ADME, organism-based; settings: in vivo; outline: as §4
[38] = species: Rattus norvegicus; test: Inhibition of ZAK in Ang-2-induced rat H9c2 cells assessed as decrease in p38 phosphorylation by Western blot analysis
[39] = target: Mast/stem cell growth factor receptor Kit (Homo sapiens, UniProt P10721, V559D); test: Binding affinity to partial length human KIT V559D mutant expressed in Escherichia coli BL21 by active-site-dependent competition assay; outline: as §1

T3 sequence (P15056 2-766 V600E limits assumed): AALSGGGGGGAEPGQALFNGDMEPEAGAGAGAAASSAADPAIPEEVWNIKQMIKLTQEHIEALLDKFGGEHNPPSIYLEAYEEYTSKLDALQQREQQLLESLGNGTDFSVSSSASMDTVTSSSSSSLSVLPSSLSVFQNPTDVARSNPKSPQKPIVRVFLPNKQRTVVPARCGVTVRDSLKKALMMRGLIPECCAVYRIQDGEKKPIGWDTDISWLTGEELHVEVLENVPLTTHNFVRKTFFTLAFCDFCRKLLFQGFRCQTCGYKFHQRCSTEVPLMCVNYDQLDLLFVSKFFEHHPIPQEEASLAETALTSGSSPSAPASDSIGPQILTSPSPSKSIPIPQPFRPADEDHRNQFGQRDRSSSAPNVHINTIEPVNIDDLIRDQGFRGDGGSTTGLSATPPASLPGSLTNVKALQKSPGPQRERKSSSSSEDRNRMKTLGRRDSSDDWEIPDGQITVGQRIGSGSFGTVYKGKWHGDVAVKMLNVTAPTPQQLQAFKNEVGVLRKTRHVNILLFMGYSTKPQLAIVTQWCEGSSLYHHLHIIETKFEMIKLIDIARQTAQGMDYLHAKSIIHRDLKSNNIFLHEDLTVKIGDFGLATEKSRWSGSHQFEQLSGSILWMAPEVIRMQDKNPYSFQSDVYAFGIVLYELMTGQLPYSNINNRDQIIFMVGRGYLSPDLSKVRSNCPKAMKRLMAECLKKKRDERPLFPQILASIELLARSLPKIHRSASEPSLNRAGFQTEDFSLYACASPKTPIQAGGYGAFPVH
T6 sequence (P57059 whole entry): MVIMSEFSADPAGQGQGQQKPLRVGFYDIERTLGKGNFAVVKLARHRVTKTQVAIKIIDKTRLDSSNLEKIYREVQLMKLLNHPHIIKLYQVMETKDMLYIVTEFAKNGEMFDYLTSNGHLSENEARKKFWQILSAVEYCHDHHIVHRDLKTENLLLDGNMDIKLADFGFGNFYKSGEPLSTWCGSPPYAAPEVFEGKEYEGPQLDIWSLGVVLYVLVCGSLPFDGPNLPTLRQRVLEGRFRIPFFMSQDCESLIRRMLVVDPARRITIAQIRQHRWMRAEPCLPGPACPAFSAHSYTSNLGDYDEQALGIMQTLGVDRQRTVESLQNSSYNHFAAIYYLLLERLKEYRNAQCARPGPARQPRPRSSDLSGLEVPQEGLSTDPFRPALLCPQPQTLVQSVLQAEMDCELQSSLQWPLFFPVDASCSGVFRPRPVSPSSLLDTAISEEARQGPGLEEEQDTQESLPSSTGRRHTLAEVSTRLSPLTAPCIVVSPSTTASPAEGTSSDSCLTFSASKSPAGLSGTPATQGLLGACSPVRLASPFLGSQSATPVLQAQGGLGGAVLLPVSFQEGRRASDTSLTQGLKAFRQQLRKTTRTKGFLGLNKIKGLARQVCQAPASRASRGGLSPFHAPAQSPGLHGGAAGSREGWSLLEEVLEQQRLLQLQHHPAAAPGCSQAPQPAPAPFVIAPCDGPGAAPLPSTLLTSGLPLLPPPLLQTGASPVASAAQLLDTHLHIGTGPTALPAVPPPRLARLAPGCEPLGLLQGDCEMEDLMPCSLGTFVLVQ
T2 sequence (P10721 whole entry): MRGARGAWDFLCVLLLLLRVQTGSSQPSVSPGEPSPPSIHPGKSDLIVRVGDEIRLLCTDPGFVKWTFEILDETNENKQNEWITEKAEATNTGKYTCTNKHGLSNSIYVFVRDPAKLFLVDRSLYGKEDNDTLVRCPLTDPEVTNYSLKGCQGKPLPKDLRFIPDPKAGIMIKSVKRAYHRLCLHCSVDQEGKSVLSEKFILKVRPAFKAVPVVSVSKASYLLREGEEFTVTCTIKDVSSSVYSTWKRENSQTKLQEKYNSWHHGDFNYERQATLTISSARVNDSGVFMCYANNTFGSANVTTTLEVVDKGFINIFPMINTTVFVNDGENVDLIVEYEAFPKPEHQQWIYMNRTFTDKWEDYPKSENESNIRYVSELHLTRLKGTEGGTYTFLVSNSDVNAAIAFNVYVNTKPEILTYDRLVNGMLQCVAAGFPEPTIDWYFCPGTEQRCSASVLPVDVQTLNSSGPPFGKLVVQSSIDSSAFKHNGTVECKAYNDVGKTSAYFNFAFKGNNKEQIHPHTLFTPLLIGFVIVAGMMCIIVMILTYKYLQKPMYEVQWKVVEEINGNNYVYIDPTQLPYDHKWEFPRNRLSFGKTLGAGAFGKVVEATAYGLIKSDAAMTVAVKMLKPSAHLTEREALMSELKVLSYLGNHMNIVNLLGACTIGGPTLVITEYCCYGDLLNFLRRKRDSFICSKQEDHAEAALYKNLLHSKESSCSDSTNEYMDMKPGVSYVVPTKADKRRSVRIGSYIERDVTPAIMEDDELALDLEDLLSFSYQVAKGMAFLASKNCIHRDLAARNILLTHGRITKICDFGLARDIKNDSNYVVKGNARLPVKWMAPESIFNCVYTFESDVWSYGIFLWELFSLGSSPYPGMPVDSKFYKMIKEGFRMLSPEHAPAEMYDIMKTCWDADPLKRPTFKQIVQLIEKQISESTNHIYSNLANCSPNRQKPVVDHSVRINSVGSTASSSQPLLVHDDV
Chain of Serine/threonine-protein kinase B-raf (Homo sapiens, UniProt P15056) (P15056 whole entry): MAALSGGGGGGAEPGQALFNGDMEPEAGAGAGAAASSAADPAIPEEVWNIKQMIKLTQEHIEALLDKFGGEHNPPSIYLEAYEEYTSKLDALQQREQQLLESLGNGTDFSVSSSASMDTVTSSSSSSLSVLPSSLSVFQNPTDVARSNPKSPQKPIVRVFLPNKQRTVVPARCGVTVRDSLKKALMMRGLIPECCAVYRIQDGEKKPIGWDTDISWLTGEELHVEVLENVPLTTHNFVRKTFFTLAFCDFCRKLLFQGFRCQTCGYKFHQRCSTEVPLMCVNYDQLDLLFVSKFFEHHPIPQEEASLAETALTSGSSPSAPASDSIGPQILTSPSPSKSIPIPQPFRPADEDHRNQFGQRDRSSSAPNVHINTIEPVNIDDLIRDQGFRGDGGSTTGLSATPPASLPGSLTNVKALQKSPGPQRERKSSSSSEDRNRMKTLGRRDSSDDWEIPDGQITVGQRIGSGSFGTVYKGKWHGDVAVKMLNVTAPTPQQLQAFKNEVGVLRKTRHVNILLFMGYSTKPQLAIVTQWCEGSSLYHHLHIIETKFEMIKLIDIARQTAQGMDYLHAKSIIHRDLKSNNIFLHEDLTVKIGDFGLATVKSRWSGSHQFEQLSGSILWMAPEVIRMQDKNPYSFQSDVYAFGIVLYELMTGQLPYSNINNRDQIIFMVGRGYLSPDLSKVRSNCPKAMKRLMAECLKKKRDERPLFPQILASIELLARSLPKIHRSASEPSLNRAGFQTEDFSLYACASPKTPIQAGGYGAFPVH
T7 sequence (Q9H3Y6 whole entry): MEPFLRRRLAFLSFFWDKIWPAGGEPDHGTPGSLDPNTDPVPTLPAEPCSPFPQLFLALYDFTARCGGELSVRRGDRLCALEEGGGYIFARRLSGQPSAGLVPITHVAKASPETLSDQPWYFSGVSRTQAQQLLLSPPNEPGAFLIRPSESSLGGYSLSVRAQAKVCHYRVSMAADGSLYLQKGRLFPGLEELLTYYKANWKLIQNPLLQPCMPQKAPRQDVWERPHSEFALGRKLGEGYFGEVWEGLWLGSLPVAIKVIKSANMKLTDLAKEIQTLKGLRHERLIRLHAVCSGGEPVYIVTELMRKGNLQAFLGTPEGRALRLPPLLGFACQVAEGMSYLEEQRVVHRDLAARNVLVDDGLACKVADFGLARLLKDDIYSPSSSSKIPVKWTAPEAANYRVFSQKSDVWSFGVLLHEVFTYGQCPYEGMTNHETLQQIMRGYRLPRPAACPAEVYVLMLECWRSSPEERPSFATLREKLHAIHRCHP
T5 sequence (Q96GD4 whole entry): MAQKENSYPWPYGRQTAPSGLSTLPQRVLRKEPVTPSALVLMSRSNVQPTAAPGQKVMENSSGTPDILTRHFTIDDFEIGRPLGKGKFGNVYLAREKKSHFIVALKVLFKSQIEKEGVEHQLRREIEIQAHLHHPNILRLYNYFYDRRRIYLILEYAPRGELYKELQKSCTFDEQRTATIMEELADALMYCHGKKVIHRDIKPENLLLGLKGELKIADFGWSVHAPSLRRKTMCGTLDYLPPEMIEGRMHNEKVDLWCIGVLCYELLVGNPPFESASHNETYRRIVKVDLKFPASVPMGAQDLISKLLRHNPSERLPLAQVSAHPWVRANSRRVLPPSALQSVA
Chain of Serine/threonine-protein kinase B-raf (Homo sapiens), P15056 [V600E] (P15056 whole entry V600E): as the sequence (P15056 whole entry) above, with V600E counted along it
Chain of Mast/stem cell growth factor receptor Kit (Homo sapiens), P10721 [V559D] (P10721 whole entry V559D): as the sequence (P10721 whole entry) above, with V559D counted along it

SMILES: COc1n[nH]c2ncc(C#Cc3c(F)ccc(NS(=O)(=O)c4cccc(C#N)c4)c3F)cc12
- Kd [1]: 2.7 nM
- Activity [2]: 5.5%
- Activity [3]: 6.2%
- Activity [4]: 3%
- IC50 [5]: > 10000 nM
- Activity [6]: 9.9%
- Kd [7]: 22 nM
- inhibition [8]: Dose-dependent effect
- inhibition [9]: Dose-dependent effect
- Activity [10]: 2.9%
- Kd [11]: 64 nM
- inhibition [12]: Dose-dependent effect
- IC50 [13]: > 1000 nM
- AUC [14]: 253794 µg/L/h
- half-life [15]: 34.6 h
- IC50 [16]: 3.3 nM
- inhibition (INH) [17]: 3 - 8%
- inhibition [18]: Dose-dependent effect
- Activity [19]: 1.9%
- Kd [20]: 460 nM
- Activity [21]: 2.4%
- fraction unbound at 4 h, 1 µM [22]: 0.002
- Kd [23]: 45 nM
- Activity [24]: 3.9%
- Kd [25]: 88 nM
- Kd [26]: 64 nM
- Activity [27]: 1.5%
- inhibition [28]: Dose-dependent effect
- IC50 [29]: > 3000 nM
- inhibition [30]: Dose-dependent effect
- Kd [31]: 210 nM
- inhibition [32]: Dose-dependent effect
- Activity [33]: 0.9%
- Kd [34]: 50 nM
- Activity [35]: 0.95 g
- inhibition [36]: Dose-dependent effect
- bioavailability [37]: 20%
- inhibition [38]: Dose-dependent effect
- Kd [39]: 180 nM

SMILES: COc1n[nH]c2ncc(C#Cc3c(F)ccc(NS(=O)(=O)c4cccc(Br)c4)c3F)cc12
- IC50 [13]: > 1000 nM
- IC50 [16]: 5 nM
- IC50 [29]: > 1000 nM
